FID counter: compounds displacing fluorescent DNA intercalator, primary screen, artefact control for HCV NS3 helicase inhibitor project, biochemical, FID fluorescence; DNA fluorescent intercalator displacement; inhibition, % at 7.9 µM; actives 0.17% (n = 290,000); AID 1845, 2009; in the data active = inhibition above about 37%;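 also: higher means more ethidium bromide displaced from hairpin DNA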
core dimer inh: inhibitors of HCV core protein dimerization, primary screen, biochemical, TR-FRET, high-throughput; TR-FRET GST/Flag-core106 dimerization, 1536-well; inhibition, % at 5 µM; actives 0.33% (n = 300,000); AID 1899, 2009;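 active = inhibition above the mean of all tested compounds plus 3 SD, set per screening campaign, cut at about 45% in these data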
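Test system: GST/Flag-tagged HCV core106 proteins; Medium: KF-containing HEPES buffer, pH 7.45, DTT, CHAPS, BSA; Times: compound-protein-antibody incubation 4 h at 22.5 °C; Detection: TR-FRET 671 and 617 nm emission; Benchmarks: wells lacking GST-core106 and wells with excess unlabelled core106.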
pCIP destab: p/CIP-EGFP fusion destabilizers, primary screen, fluorescence, F442A cells. decrease of EGFP signal, % at 10 µM. actives 0.01% (n = 290,000). 16 h;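 active = EGFP signal decrease of at least 30% at 10 µM or well 3 SD below plate mean, unless failing retest; inactive = the rest, including hits failing retest or dose response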
Target sequence (Q05BA5 1-1403): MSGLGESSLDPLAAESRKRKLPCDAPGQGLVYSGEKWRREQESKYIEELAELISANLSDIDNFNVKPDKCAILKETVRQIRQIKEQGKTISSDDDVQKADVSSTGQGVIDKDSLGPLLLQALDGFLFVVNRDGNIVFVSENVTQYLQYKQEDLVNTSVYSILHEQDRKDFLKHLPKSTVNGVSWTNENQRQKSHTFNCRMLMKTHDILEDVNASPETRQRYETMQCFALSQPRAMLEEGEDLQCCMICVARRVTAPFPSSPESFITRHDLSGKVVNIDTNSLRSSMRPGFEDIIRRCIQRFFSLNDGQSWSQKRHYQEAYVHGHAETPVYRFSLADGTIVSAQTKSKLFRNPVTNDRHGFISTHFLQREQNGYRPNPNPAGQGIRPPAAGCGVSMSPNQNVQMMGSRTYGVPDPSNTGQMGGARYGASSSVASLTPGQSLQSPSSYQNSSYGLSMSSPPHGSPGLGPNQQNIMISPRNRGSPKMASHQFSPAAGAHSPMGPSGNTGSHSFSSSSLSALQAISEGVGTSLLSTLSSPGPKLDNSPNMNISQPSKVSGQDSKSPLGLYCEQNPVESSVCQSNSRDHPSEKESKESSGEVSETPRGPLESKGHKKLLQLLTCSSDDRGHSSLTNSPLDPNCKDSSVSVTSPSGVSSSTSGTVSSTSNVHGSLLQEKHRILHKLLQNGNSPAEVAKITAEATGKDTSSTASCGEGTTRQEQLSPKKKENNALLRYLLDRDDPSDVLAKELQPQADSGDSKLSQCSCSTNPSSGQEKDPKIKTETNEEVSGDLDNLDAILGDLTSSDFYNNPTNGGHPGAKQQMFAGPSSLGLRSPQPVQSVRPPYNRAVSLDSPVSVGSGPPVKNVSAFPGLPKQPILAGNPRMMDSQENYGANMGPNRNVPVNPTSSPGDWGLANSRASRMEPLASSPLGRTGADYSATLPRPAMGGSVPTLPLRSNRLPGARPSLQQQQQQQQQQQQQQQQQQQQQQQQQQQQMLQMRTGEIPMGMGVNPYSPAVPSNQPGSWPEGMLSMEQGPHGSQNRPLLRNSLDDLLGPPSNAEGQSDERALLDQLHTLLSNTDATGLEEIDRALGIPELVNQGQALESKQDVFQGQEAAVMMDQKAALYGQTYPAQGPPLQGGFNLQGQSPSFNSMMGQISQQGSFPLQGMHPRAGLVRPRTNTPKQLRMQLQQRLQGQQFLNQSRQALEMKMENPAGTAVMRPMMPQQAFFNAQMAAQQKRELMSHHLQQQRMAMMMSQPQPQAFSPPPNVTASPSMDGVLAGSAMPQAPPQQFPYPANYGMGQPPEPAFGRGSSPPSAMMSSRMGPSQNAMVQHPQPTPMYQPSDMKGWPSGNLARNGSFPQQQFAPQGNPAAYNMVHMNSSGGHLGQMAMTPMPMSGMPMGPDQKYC
NS3 helicase inh: inhibitors of HCV NS3 helicase, primary screen, biochemical, Cy5 molecular beacon fluorescence | inhibition, % at 10.9 µM | actives 0.56% (n = 290,000) | Hepatitis C virus NS3 helicase | AID 1800, 2009 | NS3 helicase DNA unwinding;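 active = inhibition above the mean of all tested compounds plus 3 SD, set per campaign, cut at about 35% in these data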
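System: Hepatitis C virus NS3 helicase domain fragment enzyme | Reagent: Annealed dual-labelled DNA beacon duplex, ATP-started | Compound dosing: 10.9 µM single point, 0.8% DMSO | Incubation: 1 h reaction at 25 °C, ATP-initiated | Technique: Cy5 fluorescence | Evaluation: Percent inhibition from t60/t0 fluorescence ratio | Benchmarks: Low DMSO, high thioflavine S at 110 µM | Replication: Singlicate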
GPR7 antag: GPR7 receptor antagonists, primary screen, cell-based, fluorescence, single concentration | inhibition, % at 4.4 µM | GPR7-expressing cells, fluorescence antagonist assay | actives 1.1% (n = 290,000) | Neuropeptides B/W receptor type 1 (Homo sapiens), P48145; in the data active = inhibition above about 16%, passing the limit was not always enough;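 also: cells stimulated with the agonist NPW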
GPR7 antag cf: GPR7 receptor antagonists, confirmation, cell-based, fluorescence, single concentration. shares compounds with GPR7 antag. AID 1952, 2009. inhibition, % at 4.4 µM. GPR7-expressing cells, calcium fluorescence antagonist mode. actives 52% (n = 2,400); in the data active = inhibition above about 24%;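 also: stimulated with the GPR7 agonist NPW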
MCHR1 antag: MCHR1 antagonists in cells, counter-screen for GPR7 antagonist project, cell-based, fluorescence, human. inhibition, % at 4.4 µM. shares compounds with GPR7 antag. MCHR1-expressing cells, fluorescence antagonist assay. actives 62% (n = 2,400); in the data active = inhibition above about 22%
Each line names hits and unclear results; the compound was inactive in the other large screens (follow-up assays come after a bar, where shown). An excerpt weighted towards active compounds, which were near 1.9% of everything screened.

CN(C)c1ccc(CN(C(=O)/C=C/c2ccco2)C2CCS(=O)(=O)C2)cc1 (configuration not stated)	none
C/C(C/C(C)=C1/SC(=S)NC1=O)=C1\SC(=S)NC1=O	none (no result: core dimer inh)
Cc1cc(Cl)c(S(=O)(=O)N2CCCCCC2)cc1OCC(=O)NC1CCCCC1	GPR7 antag 32 | GPR7 antag cf 61 | MCHR1 antag 58
O=C1c2cccc(OCC(=O)N3CCCc4ccccc43)c2CCN1Cc1ccc(F)cc1	GPR7 antag 28 | GPR7 antag cf 41 | MCHR1 antag 77
COc1ccc(OCC(=O)Nc2ccc(Cl)cc2)cc1	none
Cc1nn(-c2ccccc2)c(Cl)c1/C=C(\CC(=O)O)c1nc2ccccc2s1	none
CN(CC(=O)Nc1ccccc1Cl)C(=O)CSc1nncn1C	none (no result: FID counter, pCIP destab, NS3 helicase inh, GPR7 antag)
CCCC(=O)NC(=S)Nc1ccc(S(=O)(=O)Nc2ccc(OCC)cc2)cc1	GPR7 antag 29.3 | GPR7 antag cf 53.4 | MCHR1 antag 66.9
CN(C)CCNS(=O)(=O)c1ccc(N2CCN(c3ccc(F)cc3)CC2)c([N+](=O)[O-])c1	FID counter 38, GPR7 antag 23 | GPR7 antag cf 36 | MCHR1 antag 32
O=C(OC1CCN(c2ccc([N+](=O)[O-])cc2)CC1)c1ccccc1	GPR7 antag 29 | GPR7 antag cf 47 | MCHR1 antag 68
COC(=O)c1cccc(NC(=O)CSc2nnc(C)o2)c1	none
C1=CCC(CN2CCN(C3CCCCCC3)CC2)CC1 (configuration not stated)	GPR7 antag 30.1 | GPR7 antag cf inactive | MCHR1 antag 37.8
CCN(C(=O)CN1C(=O)S/C(=C\c2cccc(Cl)c2)C1=O)C1CCS(=O)(=O)C1 (configuration not stated)	none
Cc1cc(SCc2ccc(Cl)cc2)nc(=O)[nH]1	none
O=S(=O)(O)c1nc2ccccc2n1Cc1ccccc1	none
COC(=O)C1=C(C)N(Cc2ccccc2)C(=NCc2ccc(OC)cc2)N[C@H]1c1cccc(F)c1	GPR7 antag 44 | GPR7 antag cf 51 | MCHR1 antag 41
COCCn1c(=N)c(C(=O)NCCc2ccc(OC)cc2)cc2c(=O)n3cccc(C)c3nc21	none
CC(=O)N1CCN(c2ccc(NC(=O)c3ccc([N+](=O)[O-])cc3Cl)cc2)CC1	none
CN(CC(=O)N1CCOCC1)S(=O)(=O)c1ccc2ccccc2c1	none
CC1CN/C(=C\C(=O)c2ccccc2)C(=O)N1 (configuration not stated)	GPR7 antag 30 | GPR7 antag cf inactive | MCHR1 antag inactive
Cc1c(C(=O)N2CCC3(CC2)CC(=O)c2ccccc2O3)cccc1[N+](=O)[O-]	none (no result: FID counter, pCIP destab, NS3 helicase inh, GPR7 antag)
Cc1c(Cc2c(Cl)cccc2Cl)c(=O)ccn1C(C)c1ccccc1 (configuration not stated)	GPR7 antag 35 (no result: core dimer inh) | GPR7 antag cf 27 | MCHR1 antag 25
Cc1nn(CCCC(=O)NC2CCC(C)CC2)c(=O)c2nn(-c3ccccc3)c(C)c12 (configuration not stated)	none
CSc1nsc(SC)c1C(=O)N1CCN(S(=O)(=O)c2ccc(C)cc2)C1C(C)C (configuration not stated)	GPR7 antag 26.8 | GPR7 antag cf inactive | MCHR1 antag 45.7
CC(C)(C)c1ccc(-c2nc(NCc3cccnc3)c3ccccc3n2)cc1	GPR7 antag 23 | GPR7 antag cf 41 | MCHR1 antag 30
CNS(=O)(=O)c1cc(NC(=O)CCNC(=O)c2ccco2)ccc1C	none
CCNC(=S)N1CCN(c2ccc([N+](=O)[O-])cc2)CC1	GPR7 antag 27 | GPR7 antag cf inactive | MCHR1 antag inactive
CC(C)CC(=O)N1CCN(c2ccc([N+](=O)[O-])c(NCc3ccccc3)c2)CC1	GPR7 antag 36 (no result: pCIP destab) | GPR7 antag cf 26 | MCHR1 antag 45
CCCC(c1nnnn1C1CCCCC1)N1CCN(C2CCCC2)CC1 (configuration not stated)	GPR7 antag 22 | GPR7 antag cf inactive | MCHR1 antag inactive
Cc1ccc(-n2cccn2)c(CN2CCC(CO)(CCc3ccccc3)CC2)c1	GPR7 antag 21 (no result: core dimer inh) | GPR7 antag cf 32 | MCHR1 antag 28
CCc1noc(C)c1C(=O)Nc1ccc(Cl)c(S(=O)(=O)N2CCCCC2)c1	none (no result: FID counter, pCIP destab, NS3 helicase inh, GPR7 antag)
CCOc1ccc(N=c2oc3cc(O)ccc3cc2C(=O)NCC2CCCO2)cc1 (configuration not stated)	none
C=CCn1c(=O)c2ccccc2n2c(SCC(=O)NC)nnc12	none
COc1ccc(C(CNC(=O)COc2cc(C)c(Cl)c(C)c2)N2CCCCC2)cc1 (configuration not stated)	GPR7 antag 28.4 | GPR7 antag cf 35.7 | MCHR1 antag 59.1
O=C(c1cccs1)N1CCC(c2ccccc2)C1 (configuration not stated)	GPR7 antag 21 | GPR7 antag cf inactive | MCHR1 antag inactive
CCOc1ccc(-n2c(=S)sc3c(=O)[nH]c(SCC(=O)C(C)(C)C)nc32)cc1	none
Cc1c(C(=O)N2CCN(c3ccc(F)cc3)CC2)sc2ncnc(N3CCN(c4ccccn4)CC3)c12	GPR7 antag 22.6 | GPR7 antag cf inactive | MCHR1 antag 69.5
CCC(c1nnnn1CCc1ccccc1)N1CCN(C(=O)c2ccco2)CC1 (configuration not stated)	GPR7 antag 21 | GPR7 antag cf inactive | MCHR1 antag inactive
O=C(NCCc1ccccc1)c1ccc(Cl)cc1[N+](=O)[O-]	none (no result: core dimer inh)
O=C(Nc1nc2ccccc2s1)C1CCN(S(=O)(=O)c2cc([N+](=O)[O-])ccc2Cl)CC1	GPR7 antag 32 | GPR7 antag cf 75 | MCHR1 antag 75
CCCCOc1ccc(Br)cc1/C(C)=N/NC1=NCCN1	GPR7 antag 24 | GPR7 antag cf 36 | MCHR1 antag 60
OCCC1CN(Cc2cccc3nonc23)CCN1Cc1ccsc1 (configuration not stated)	none
O=[N+]([O-])c1ccc(C(=S)N2CCN(c3ccc(F)cc3)CC2)cc1	GPR7 antag 40 | GPR7 antag cf inactive | MCHR1 antag 28
CCNC(=O)/C(C#N)=C/c1c(N(Cc2ccccc2)Cc2ccccc2)nc2ccccn2c1=O	none
CC1CCCCC1NC(=O)C1CCC(CNS(=O)(=O)c2cccc3cccnc23)CC1 (configuration not stated)	none
CCc1nnc(NC(=O)CCN2C(=O)/C(=C/c3cc(OC)c(OC)c(OC)c3)SC2=S)s1	none
O=C(COC(=O)c1cc(S(=O)(=O)N2CCOCC2)cs1)c1ccccc1	GPR7 antag 25 | GPR7 antag cf inactive | MCHR1 antag inactive

Source: PubChem
